Experimental data taken from ChEMBL document CHEMBL4364297, “Probing the Ligand-Binding Pocket of BTN3A1” (J Med Chem, 2019).
Values belong to the molecule of their own block, whether it stands above or below them. Activity calls are given as the source filed them. No cut-off for these calls is given here.

Experiments:
[1] = biological target: T1, Butyrophilin subfamily 3 member A1 (Homo sapiens, UniProt O00481); experiment: (§1) Activation of BTN3A1 in human PBMC-derived Vgamma9/Vdelta2 T cells assessed as induction of IL2-stimulated cell proliferation by measuring increase in CD3+ cells up to 100 uM preincubated for 3 days followed by 11 days incubation post compound washout and subsequent IL2 stimulation for every 3 days measured after 14 days by flow cytometry; type: cell-based
Target sequence in this assay (O00481 30-513 limits assumed): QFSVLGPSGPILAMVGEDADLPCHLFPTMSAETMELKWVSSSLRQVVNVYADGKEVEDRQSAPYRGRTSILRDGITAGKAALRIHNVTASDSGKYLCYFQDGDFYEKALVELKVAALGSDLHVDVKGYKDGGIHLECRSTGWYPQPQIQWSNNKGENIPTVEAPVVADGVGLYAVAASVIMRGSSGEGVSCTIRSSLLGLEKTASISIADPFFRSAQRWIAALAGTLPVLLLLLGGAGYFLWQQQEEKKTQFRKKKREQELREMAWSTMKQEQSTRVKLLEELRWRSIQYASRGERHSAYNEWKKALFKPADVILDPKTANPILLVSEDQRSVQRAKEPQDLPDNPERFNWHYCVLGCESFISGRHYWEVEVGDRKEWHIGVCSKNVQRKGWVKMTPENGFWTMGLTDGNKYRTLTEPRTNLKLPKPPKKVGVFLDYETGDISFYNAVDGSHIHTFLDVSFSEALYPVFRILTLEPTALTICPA

[2] = biological target: T1, Butyrophilin subfamily 3 member A1; experiment: Displacement of GDP-BODIPY from C-terminal 6His-tagged BTN3A1 full […] domain (unknown origin) expressed in Escherichia coli BL21 (DE) measured after 60 mins by fluorescence polarization assay
Target sequence in this assay (O00481 whole entry): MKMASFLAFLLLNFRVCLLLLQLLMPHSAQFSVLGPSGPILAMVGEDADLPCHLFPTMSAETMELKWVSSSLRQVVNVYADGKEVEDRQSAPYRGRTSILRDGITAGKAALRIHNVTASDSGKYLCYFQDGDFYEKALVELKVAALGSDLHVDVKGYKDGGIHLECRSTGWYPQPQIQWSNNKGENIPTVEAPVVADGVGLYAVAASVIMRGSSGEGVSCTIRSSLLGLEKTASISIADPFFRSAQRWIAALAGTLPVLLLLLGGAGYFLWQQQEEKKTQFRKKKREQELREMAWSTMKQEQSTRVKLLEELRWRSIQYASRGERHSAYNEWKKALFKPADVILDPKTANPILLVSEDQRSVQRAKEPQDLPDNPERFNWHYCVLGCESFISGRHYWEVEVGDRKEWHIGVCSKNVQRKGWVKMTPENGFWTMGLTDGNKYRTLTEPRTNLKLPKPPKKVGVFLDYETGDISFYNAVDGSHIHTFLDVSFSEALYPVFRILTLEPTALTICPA

[3] = biological target: T1, Butyrophilin subfamily 3 member A1; experiment: Activation of BTN3A1 in human PBMC-derived Vgamma9/Vdelta2 T cells assessed as induction of IL2-stimulated IFNgamma production measured after 48 hrs by ELISA
Target sequence in this assay (O00481 whole entry): as above

[4] = biological target: T1, Butyrophilin subfamily 3 member A1; experiment: Displacement of GDP-BODIPY from C-terminal 6His-tagged BTN3A1 B30.2 domain (unknown origin) expressed in Escherichia coli BL21 (DE) measured after 60 mins by fluorescence polarization assay
Target sequence in this assay (O00481 whole entry): as above

[5] = biological target: T1, Butyrophilin subfamily 3 member A1; experiment: as §1, with “at 0.1” for “up to 100”, “cytometry relative to control” for “cytometry”; type: cell-based
Target sequence in this assay (O00481 30-513 limits assumed): as the sequence (O00481 30-513 limits assumed) above

[6] = Drug uptake in T cell media assessed as parent compound remaining at 10 uM measured after 48 hrs by UPLC-MS analysis
In short: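 This was the cell-free control. Compound at 10 μM final was held in T cell media without PBMCs, and loss of the parent compound was followed over time. Supernatant was analysed by UPLC-MS on a C18 column (25% to 80% acetonitrile gradient over 8 min). The molecular-ion integral is expressed relative to t = 0.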

[7] = Drug uptake in human PBMC assessed as parent compound remaining at 10 uM measured after 6 hrs by UPLC-MS analysis; type: ADME, cell-based; details: PBMC (peripheral blood mononuclear cells), read-out: Drug uptake
In short: (§2)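 Compound at 10 μM final was added to human PBMCs (1,000,000 cells/mL) suspended in T cell media and incubated. The supernatant was collected and stored at –20 °C, then analysed by UPLC-MS on a C18 column (25% to 80% acetonitrile over 8 min). The integrated molecular-ion signal is reported relative to t = 0.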

[8] = Drug uptake in human PBMC assessed as parent compound remaining at 10 uM measured after 24 hrs by UPLC-MS analysis; type: ADME, cell-based; details: PBMC (peripheral blood mononuclear cells), read-out: Drug uptake; in short: as §2
[9] = biological target: T1, Butyrophilin subfamily 3 member A1; experiment: as §1, with “at 10” for “up to 100”, “cytometry relative to control” for “cytometry”; type: cell-based
Target sequence in this assay (O00481 30-513 limits assumed): as above

[10] = biological target: T1, Butyrophilin subfamily 3 member A1; experiment: as §1, with “cells” for “cells up to 100 uM”; type: cell-based
Target sequence in this assay (O00481 whole entry): as the sequence (O00481 whole entry) above

[11] = biological target: Butyrophilin subfamily 3 member A1 (Homo sapiens, UniProt O00481, R442A); experiment: Displacement of GDP-BODIPY from C-terminal 6His-tagged BTN3A1 R442A mutant (unknown origin) expressed in Escherichia coli BL21 (DE) measured after 60 mins by fluorescence polarization assay
Sequence of Butyrophilin subfamily 3 member A1 (Homo sapiens, UniProt O00481, R442A) (O00481 30-513 R442A limits assumed): as the sequence (O00481 30-513 limits assumed) above, with R413A counted along it

[12] = biological target: Butyrophilin subfamily 3 member A1 (Homo sapiens, UniProt O00481, W421A); experiment: Displacement of GDP-BODIPY from C-terminal 6His-tagged BTN3A1 W421A mutant (unknown origin) expressed in Escherichia coli BL21 (DE) measured after 60 mins by fluorescence polarization assay
Sequence of Butyrophilin subfamily 3 member A1 (Homo sapiens, UniProt O00481, W421A) (O00481 30-513 W421A limits assumed): as the sequence (O00481 30-513 limits assumed) above, with W392A counted along it

[13] = biological target: Butyrophilin subfamily 3 member A1 (Homo sapiens, UniProt O00481, R448A); experiment: Displacement of GDP-BODIPY from C-terminal 6His-tagged BTN3A1 R448A mutant (unknown origin) expressed in Escherichia coli BL21 (DE) measured after 60 mins by fluorescence polarization assay
Sequence of Butyrophilin subfamily 3 member A1 (Homo sapiens, UniProt O00481, R448A) (O00481 30-513 R448A limits assumed): as the sequence (O00481 30-513 limits assumed) above, with R419A counted along it

[14] = biological target: Butyrophilin subfamily 3 member A1 (Homo sapiens, UniProt O00481, M424A); experiment: Displacement of GDP-BODIPY from C-terminal 6His-tagged BTN3A1 M424A mutant (unknown origin) expressed in Escherichia coli BL21 (DE) measured after 60 mins by fluorescence polarization assay
Sequence of Butyrophilin subfamily 3 member A1 (Homo sapiens, UniProt O00481, M424A) (O00481 30-513 M424A limits assumed): as the sequence (O00481 30-513 limits assumed) above, with M395A counted along it
In short: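 GDP-BODIPY probe (750 nM final) was incubated with 10 μM mutant BTN3A1 full intracellular domain in 100 mM NaCl, 50 mM Tris, 5 mM β-mercaptoethanol, pH 7.5. Test ligand was added at varying concentrations, and plates were kept 60 min in the dark. FP was read at 485/535 nm in triplicate, with at least 3 independent experiments. Probe in buffer served as the negative control and probe with protein as the positive control. IC50 was obtained by 4-parameter nonlinear regression.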

[15] = biological target: Butyrophilin subfamily 3 member A1 (Homo sapiens, UniProt O00481, R499A); experiment: Displacement of GDP-BODIPY from C-terminal 6His-tagged BTN3A1 R499A mutant (unknown origin) expressed in Escherichia coli BL21 (DE) measured after 60 mins by fluorescence polarization assay
Sequence of Butyrophilin subfamily 3 member A1 (Homo sapiens, UniProt O00481, R499A) (O00481 30-513 R499A limits assumed): as the sequence (O00481 30-513 limits assumed) above, with R470A counted along it

Compound: C/C(=C\CCP(=O)(O)OP(=O)(O)O)CO
IC50 [2]: 0.00787 mM
EC50 ([3]; read-out: EC50): 2 nM
IC50 [4]: 0.00787 mM

Compound: COP(=O)(CCCC/C=C(\C)CO)OC
Activity [1]: inactive

Compound: O=P([O-])([O-])OP(=O)([O-])[O-].[Na+].[Na+].[Na+].[Na+] [SODIUM PYROPHOSPHATE]
EC50 [3]: Not Active

Compound: C/C(=C\CCP(=O)(O)O)CO
IC50 [2]: 3.85 mM
IC50 [11]: 3.22 mM
IC50 [12]: 3.19 mM
IC50 [13]: 3.93 mM
EC50 ([3]; read-out: EC50): 3400 nM
IC50 [14]: 3.39 mM
IC50 [15]: 3.83 mM
IC50 [4]: 2.56 mM

Compound: C/C(=C\CCP(=O)(O)CP(=O)(O)O)CO
EC50 ([3]; read-out: EC50): > 100000 nM
IC50 [4]: 0.103 mM

Compound: C/C(=C\CCCCP(=O)([O-])[O-])CO.[Na+].[Na+]
Activity [1]: inactive
IC50 [2]: 1.07 mM
IC50 [11]: 3.43 mM
IC50 [12]: 3.24 mM
IC50 [13]: 4.62 mM
EC50 [3]: Not Active
IC50 [14]: 5.35 mM
IC50 [15]: 3.72 mM
EC50 [10]: Not Active

Continued, in another order:

Activity [1]: inactive
Compound: CC(C)=CCCCCP(=O)(OCOC(=O)C(C)(C)C)OCOC(=O)C(C)(C)C

EC50 ([3]; read-out: EC50): > 1000 nM
Compound: C/C(=C\CCP(=O)(CP(=O)(OCOC(=O)C(C)(C)C)OCOC(=O)C(C)(C)C)OCOC(=O)C(C)(C)C)CO (centres undefined)

Activity [5]: 64%
Compound: C/C(=C\COP(=O)(O)OP(=O)(O)O)CO

Activity [5]: Active
remaining at 6 h, 10 µM [7]: 58%
remaining at 24 h, 10 µM [8]: < 1%
EC50 ([3]; read-out: EC50): 15 nM
Compound: C/C(=C\CCP(=O)(OCOC(=O)C(C)(C)C)OCOC(=O)C(C)(C)C)CO
Drug uptake [6]: 63%

Activity [1]: inactive
Activity [9]: 28.1%
remaining at 6 h, 10 µM [7]: 44%
remaining at 24 h, 10 µM [8]: < 1%
EC50 [3]: Not Active
EC50 [10]: Not Active
Compound: C/C(=C\CCCCP(=O)(OCOC(=O)C(C)(C)C)OCOC(=O)C(C)(C)C)CO
Drug uptake [6]: 44%
